What was measured:
MDR1 (human) = assay: Efflux ratio of permeability in MDCK cells over-expressing human Mdr1; format: ADME, cell-based, Canis lupus familiaris; conditions: dog
[1] = Half life in iv dosed rat; format: ADME, organism-based; conditions: in vivo
[2] = Clearance in iv dosed rat; format: ADME, organism-based; conditions: in vivo
[3] = Volume of distribution at steady state in iv dosed rat; format: ADME, organism-based; conditions: in vivo, read-out: Vdss
[4] = molecular target: T1, Voltage-gated inwardly rectifying potassium channel KCNH2 (Homo sapiens, UniProt Q12809); assay: Inhibition of human ERG channel by QPatch technique
Hepatitis C virus [5] = assay: Selectivity index, ratio of EC50 for HCV genotype 1a expressing NS5A Q30R mutant to EC50 for HCV genotype 1a expressing wild type NS5A; format: functional, Hepacivirus hominis, subtype 1a
How it was run: (§1)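 Recombinant HCV replicon cell lines carrying the single NS5A substitution were tested, with the matching wild-type replicon as reference. The value is the fold shift of activity against the mutant relative to wild-type activity.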

[6] = Oral bioavailability in rat at 3 mg/kg; format: ADME, organism-based; conditions: in vivo
How it was run: (§2)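 Rats were dosed orally at 3 mg/kg as a solution in 30% aqueous PEG-400.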

Hepatitis C virus [7] = assay: Antiviral activity against Hepatitis C virus genotype 1b infected in human Huh-5.2 cells assessed as decrease in HCV replicon RNA replication after 4 days by luciferase assay; format: functional, cell-based, Hepacivirus hominis; conditions: Huh-5-2, 96 h
[8] = Metabolic stability in human hepatocytes assessed as compound remaining at 5 uM after 60 mins; format: ADME, cell-based, Hepatocyte; conditions: read-out: Stability
Hepatitis C virus [9] = assay: Selectivity index, ratio of EC50 for HCV genotype 1a expressing NS5A Y93H mutant to EC50 for HCV genotype 1a expressing wild type NS5A; format: functional, Hepacivirus hominis, subtype 1a; how it was run: as §1
Cytochrome P450 2C9 = Cytochrome P450 2C9 (Homo sapiens, UniProt P11712); assay: Inhibition of CYP2C9 (unknown origin); format: ADME
[10] = Permeability from apical to basolateral layer in human Caco2 cells; format: ADME, cell-based; conditions: Caco-2, read-out: permeability
Cytochrome P450 1A2 = molecular target: T2, Cytochrome P450 1A2 (Homo sapiens, UniProt P05177); assay: Inhibition of CYP1A2 (unknown origin); format: ADME
T2 sequence (P05177 whole entry): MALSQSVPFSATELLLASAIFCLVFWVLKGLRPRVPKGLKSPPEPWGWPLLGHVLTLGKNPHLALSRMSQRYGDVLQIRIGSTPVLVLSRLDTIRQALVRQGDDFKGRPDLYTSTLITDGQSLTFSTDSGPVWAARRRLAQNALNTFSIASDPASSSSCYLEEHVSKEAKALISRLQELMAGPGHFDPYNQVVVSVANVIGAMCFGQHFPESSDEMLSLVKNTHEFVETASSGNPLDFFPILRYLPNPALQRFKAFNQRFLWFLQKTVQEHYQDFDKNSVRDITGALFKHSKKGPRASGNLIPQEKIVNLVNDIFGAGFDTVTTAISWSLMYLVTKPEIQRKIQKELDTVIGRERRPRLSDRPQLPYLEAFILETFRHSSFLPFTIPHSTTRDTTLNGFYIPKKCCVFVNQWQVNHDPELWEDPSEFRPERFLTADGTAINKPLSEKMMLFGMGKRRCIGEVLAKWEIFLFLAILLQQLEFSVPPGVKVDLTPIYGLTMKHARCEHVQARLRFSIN

Hepatitis C virus [11] = assay: Antiviral activity against Hepatitis C virus genotype 1a infected in W11.8 cells assessed as decrease in NS5A expression in replicon cell after 4 days by luminescence based ELISA; format: functional, Hepacivirus hominis; conditions: subtype 1a, W11.8, 96 h
[12] = Cytotoxicity against human Huh7ET cells by [3H]-thymidine incorporation assay; format: cell-based; conditions: Huh7ET cells (Huh-7)
How it was run: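 Huh-7 ET cells were exposed to 12 test-compound concentrations, each in duplicate. Viability was read by [3H]-thymidine incorporation and CC50 was derived from the curve. A run was accepted only when the positive-control CC50 fell within 40% of its mean value.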

[13] = Cmax in rat at 3 mg/kg, po; format: ADME, organism-based; parameters: dose 3 mg/kg, route oral; conditions: in vivo; how it was run: as §2
[14] = molecular target: T1, Voltage-gated inwardly rectifying potassium channel KCNH2; assay: Inhibition of human ERG channel by planar technique
Cytochrome P450 2D6 = Cytochrome P450 2D6 (Homo sapiens, UniProt P10635); assay: Inhibition of CYP2D6 (unknown origin); format: ADME
[15] = Protein binding in human plasma; format: ADME, cell-free; conditions: read-out: PPB (converted)
[16] = Protein binding in rat plasma; format: ADME, cell-free; conditions: read-out: PPB (converted)
Cytochrome P450 2C19 = Cytochrome P450 2C19 (Homo sapiens, UniProt P33261); assay: Inhibition of CYP2C19 (unknown origin); format: ADME
[17] = Metabolic stability in rat hepatocytes assessed as compound remaining at 5 uM after 60 mins; format: ADME, cell-based, Hepatocyte; conditions: read-out: Stability
[18] = Half life in rat at 3 mg/kg, po; format: ADME, organism-based; parameters: dose 3 mg/kg, route oral; conditions: in vivo; how it was run: as §2
Hepatitis C virus [19] = assay: Selectivity index, ratio of EC50 for HCV genotype 1a expressing NS5A M28T mutant to EC50 for HCV genotype 1a expressing wild type NS5A; format: functional, Hepacivirus hominis, subtype 1a; how it was run: as §1
Hepatitis C virus [20] = assay: Selectivity index, ratio of EC50 for HCV genotype 1b expressing NS5A Y93H mutant to EC50 for HCV genotype 1b expressing wild type NS5A; format: functional, Hepacivirus hominis; how it was run: as §1
[21] = AUC (0 to 8 hrs) in rat at 3 mg/kg, po; format: ADME, organism-based; parameters: time < 8 hr, dose 3 mg/kg, route oral; conditions: plasma; how it was run: as §2
Cytochrome P450 3A4 = Cytochrome P450 3A4 (Homo sapiens, UniProt P08684); assay: Inhibition of CYP3A4 (unknown origin); format: ADME
Cytochrome P450 3A4, sequence (P08684 whole entry): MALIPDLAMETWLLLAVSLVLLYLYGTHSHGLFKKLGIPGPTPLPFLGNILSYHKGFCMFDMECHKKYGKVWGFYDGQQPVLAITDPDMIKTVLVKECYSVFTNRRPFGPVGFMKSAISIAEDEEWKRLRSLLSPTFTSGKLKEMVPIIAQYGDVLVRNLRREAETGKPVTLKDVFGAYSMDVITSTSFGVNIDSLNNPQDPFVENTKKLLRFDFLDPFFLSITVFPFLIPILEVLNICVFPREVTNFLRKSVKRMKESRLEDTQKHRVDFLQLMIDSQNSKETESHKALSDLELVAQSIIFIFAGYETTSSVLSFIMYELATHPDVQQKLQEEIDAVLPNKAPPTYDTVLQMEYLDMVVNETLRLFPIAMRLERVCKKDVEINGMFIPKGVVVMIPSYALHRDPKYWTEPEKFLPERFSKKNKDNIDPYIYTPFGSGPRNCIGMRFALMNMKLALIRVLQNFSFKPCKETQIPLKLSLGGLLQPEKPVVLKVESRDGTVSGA

T1 sequence (Q12809 whole entry): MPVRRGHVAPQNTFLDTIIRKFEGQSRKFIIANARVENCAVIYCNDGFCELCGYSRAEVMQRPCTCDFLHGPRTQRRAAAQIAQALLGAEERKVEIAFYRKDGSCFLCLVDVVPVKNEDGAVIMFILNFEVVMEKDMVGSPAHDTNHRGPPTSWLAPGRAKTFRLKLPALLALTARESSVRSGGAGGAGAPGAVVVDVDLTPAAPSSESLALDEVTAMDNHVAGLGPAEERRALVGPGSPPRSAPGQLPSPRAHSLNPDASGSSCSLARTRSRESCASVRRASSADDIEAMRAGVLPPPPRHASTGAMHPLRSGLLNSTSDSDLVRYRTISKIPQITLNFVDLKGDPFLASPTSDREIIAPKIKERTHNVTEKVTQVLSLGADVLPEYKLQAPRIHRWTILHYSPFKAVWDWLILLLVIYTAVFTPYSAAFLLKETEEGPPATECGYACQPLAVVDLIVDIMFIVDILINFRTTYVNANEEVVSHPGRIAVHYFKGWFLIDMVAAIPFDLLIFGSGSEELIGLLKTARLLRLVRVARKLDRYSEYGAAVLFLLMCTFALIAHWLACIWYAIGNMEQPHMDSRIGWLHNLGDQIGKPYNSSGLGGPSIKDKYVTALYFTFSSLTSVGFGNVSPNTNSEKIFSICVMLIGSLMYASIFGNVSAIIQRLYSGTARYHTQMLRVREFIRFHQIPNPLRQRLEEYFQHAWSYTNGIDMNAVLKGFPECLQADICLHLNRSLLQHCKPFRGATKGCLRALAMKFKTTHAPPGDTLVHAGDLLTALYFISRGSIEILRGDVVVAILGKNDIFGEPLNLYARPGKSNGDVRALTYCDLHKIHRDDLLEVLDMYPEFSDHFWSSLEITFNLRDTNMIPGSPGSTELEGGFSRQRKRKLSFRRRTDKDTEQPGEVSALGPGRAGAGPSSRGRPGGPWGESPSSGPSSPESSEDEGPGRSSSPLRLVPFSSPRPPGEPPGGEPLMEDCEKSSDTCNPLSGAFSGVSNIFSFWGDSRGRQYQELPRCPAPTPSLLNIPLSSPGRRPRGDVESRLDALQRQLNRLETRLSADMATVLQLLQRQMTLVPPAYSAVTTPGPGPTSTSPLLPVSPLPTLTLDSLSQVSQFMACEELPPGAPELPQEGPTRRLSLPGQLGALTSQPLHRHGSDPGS
Cytochrome P450 2C19, sequence (P33261 whole entry): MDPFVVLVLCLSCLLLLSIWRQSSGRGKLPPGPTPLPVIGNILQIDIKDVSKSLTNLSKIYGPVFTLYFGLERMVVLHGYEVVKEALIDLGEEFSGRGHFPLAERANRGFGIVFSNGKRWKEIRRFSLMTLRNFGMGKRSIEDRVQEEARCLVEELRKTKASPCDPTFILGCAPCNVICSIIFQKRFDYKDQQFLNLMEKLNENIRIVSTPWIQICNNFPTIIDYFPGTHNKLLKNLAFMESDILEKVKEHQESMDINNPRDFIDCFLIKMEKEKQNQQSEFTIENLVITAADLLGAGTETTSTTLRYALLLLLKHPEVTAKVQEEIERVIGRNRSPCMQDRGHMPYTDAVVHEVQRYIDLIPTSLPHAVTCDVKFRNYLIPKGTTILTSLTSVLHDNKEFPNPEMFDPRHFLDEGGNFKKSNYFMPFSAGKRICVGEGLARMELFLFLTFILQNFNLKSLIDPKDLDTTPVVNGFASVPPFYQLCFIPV
Cytochrome P450 2D6, sequence (P10635 whole entry): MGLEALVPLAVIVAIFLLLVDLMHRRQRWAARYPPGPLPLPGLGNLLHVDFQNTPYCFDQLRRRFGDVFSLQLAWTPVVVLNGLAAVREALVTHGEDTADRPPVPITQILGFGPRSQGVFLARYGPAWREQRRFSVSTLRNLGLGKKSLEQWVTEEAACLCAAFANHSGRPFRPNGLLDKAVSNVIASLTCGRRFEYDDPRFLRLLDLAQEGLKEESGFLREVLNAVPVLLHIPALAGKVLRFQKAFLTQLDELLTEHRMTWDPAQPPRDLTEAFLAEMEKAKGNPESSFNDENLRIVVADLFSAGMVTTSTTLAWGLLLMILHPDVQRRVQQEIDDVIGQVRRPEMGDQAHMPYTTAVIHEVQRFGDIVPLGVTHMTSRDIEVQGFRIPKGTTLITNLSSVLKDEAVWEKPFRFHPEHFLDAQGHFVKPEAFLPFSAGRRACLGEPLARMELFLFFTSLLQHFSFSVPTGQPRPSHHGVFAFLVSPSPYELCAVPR
Cytochrome P450 2C9, sequence (P11712 whole entry): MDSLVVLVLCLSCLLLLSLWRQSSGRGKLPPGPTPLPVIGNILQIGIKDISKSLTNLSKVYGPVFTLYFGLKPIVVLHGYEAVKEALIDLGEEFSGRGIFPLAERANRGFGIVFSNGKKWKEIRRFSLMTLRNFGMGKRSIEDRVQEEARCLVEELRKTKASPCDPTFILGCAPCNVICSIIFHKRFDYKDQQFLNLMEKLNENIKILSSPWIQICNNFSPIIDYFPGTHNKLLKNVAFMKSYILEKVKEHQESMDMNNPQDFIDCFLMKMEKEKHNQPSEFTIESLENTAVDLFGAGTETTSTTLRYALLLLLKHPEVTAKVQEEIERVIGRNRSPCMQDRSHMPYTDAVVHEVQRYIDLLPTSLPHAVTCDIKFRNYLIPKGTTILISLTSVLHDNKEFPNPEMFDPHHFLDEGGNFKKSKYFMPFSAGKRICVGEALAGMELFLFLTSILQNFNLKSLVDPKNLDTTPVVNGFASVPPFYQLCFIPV

For COC(=O)N[C@H](C(=O)N1C[C@@H](C)C[C@H]1c1nc(-c2ccc(-c3ccc(-c4ccc5[nH]c([C@@H]6C[C@H](C)CN6C(=O)[C@@H](NC(=O)OC)C(C)C)nc5c4)cc3)cc2)c[nH]1)C(C)C, the efflux ratio (MDR1 (human)) was 1.8, the half-life [1] was 2 h and the clearance [2] was 0.54 L/h/kg. For the same compound, the Vd [3] was 1.4 L/kg, the IC50 [4] was greater than 30 µM and the Selectivity ratio (Hepatitis C virus [5]) was 42. The bioavailability [6] was 26%, the EC50 (Hepatitis C virus [7]) was 5 pM and the remaining at 1 h, 5 µM [8] was greater than 90%. The Selectivity ratio (Hepatitis C virus [9]) was 8000, the IC50 (Cytochrome P450 2C9) was greater than 30 µM and the Papp A→B [10] was 41 nm/s. The IC50 (Cytochrome P450 1A2) was greater than 30 µM, the EC50 (Hepatitis C virus [11]) was 4 pM and the CC50 [12] was greater than 20 µM. The Cmax [13] was 0.03 ng/mL, the IC50 [14] was greater than 30 µM and the IC50 (Cytochrome P450 2D6) was greater than 30 µM. It also gave a fraction unbound [15] of 0.014, a fraction unbound [16] of 0.083 and an IC50 (Cytochrome P450 2C19) greater than 30 µM. The remaining at 1 h, 5 µM [17] was greater than 90%, the half-life [18] was 3.5 h and the Selectivity ratio (Hepatitis C virus [19]) was 55. For the same compound, the Selectivity ratio (Hepatitis C virus [20]) was 100, the AUC(0-t) at 8 h [21] was 2.08 µg·h/mL and the IC50 (Cytochrome P450 3A4) was greater than 30 µM.

— ChEMBL document CHEMBL3393023, “Benzimidazole-containing HCV NS5A inhibitors: effect of 4-substituted pyrrolidines in balancing genotype 1a and 1b potency” (Bioorg Med Chem Lett, 2015)
